The results in this text go back to ChEMBL document CHEMBL1124287, “Imidazole-pyridine bioisosterism: comparison of the inotropic activities of pyridine- and imidazole-substituted 6-phenyldihydropyridazinone cardiotonics” (1988).

For orientation: ED50 means the dose at which the effect has come halfway, by size or by number of responders. Read a high ED50 as a need for a large dose.

The test system of assay [1] is Canis familiaris. The experiment in a line: Heart contractility was measured in anesthetized dogs (iv). It counts as functional. The settings on record: Canis lupus familiaris. An outline of the steps: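 Mongrel dogs of either sex (7–14 kg), pentobarbital-anesthetized (35 mg/kg iv), ventilated, kept at 37–38 °C. Right-ventricular Walton-Brodie strain-gauge arch at 50 g tension. Increasing log doses given iv via femoral vein at 5-min intervals, peak response recorded. ED50 (dose for 50% contractility rise) by linear regression, mean ± SEM. Separate animal group per drug.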

Assay [2] concerns Canis familiaris. The experiment in a line: Percent increase in heart rate was measured in anesthetized dogs. Format: functional, Canis lupus familiaris. In a few lines:
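Heart rate taken from a cardiometer triggered by the femoral arterial pressure pulse, in pentobarbital-anesthetized (35 mg/kg iv), ventilated mongrel dogs (7–14 kg). Escalating iv log doses at 5-min intervals. Reported as percent change from control at the inotropic ED50 dose.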

The subject of assay [3] is Canis familiaris. The experiment in a line: Percent decrease in mean arterial blood pressure was measured in anesthetized dogs. It counts as functional, Canis lupus familiaris. In a few lines: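 Pentobarbital-anesthetized (35 mg/kg iv), ventilated mongrel dogs of either sex (7–14 kg). Mean arterial pressure recorded via femoral arterial catheter and pressure transducer. Log doses given iv at 5-min intervals. Value is percent change from control at the inotropic ED50 dose.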

Turning to `O=C1CCC(c2ccc(-n3ccnc3)cc2)=NN1` [IMAZODAN], in the assay with Canis familiaris [1], the ED50 came out at 0.0501 mg/kg. For the same compound, in the assay with Canis familiaris [2], the “Increase in HR” value is listed as 16.9%. Also, the “Decrease in MAP” value with Canis familiaris [3] is 28.4%.
Consider `O=C1CCC(c2ccc3c(c2)CCCN3)=NN1`, for which, in the assay on Canis familiaris [2], the “Increase in HR” value is given as 37%. The “Decrease in MAP” value with Canis familiaris [3] came to 12%.
Turning to `O=C1CCC(c2ccc3c(c2)CCC(=O)N3)=NN1`, it took a dose of 0.0032 mg/kg to reach the 50% effect level in the assay on Canis familiaris [1] (ED50). Besides, the “Increase in HR” value in the assay on Canis familiaris [2] is given as 13.2%. In the assay with Canis familiaris [3], the “Decrease in MAP” value was found to be 16.1%.
In the same order, the values of `CC(=O)Nc1ccc(C2=NNC(=O)CC2)cc1` are 0.0113 mg/kg, 8.8% and 15.1%.
On the same counts, the results for `O=C1CCC(c2ccc(-c3ccncc3)cc2)=NN1` are 0.146 mg/kg, 19.1% and 29.9%.
In the same order, the values of `O=C1CCC(c2ccc(-c3cccnc3)cc2)=NN1` are 0.0194 mg/kg, 7.5% and 12.7%.
Compound `O=C1CCC(c2ccc(-c3ccccc3)cc2)=NN1` had an ED50 with Canis familiaris [1] of 0.513 mg/kg. In addition, the “Increase in HR” value in the assay with Canis familiaris [2] is listed as 18.8%. In the assay on Canis familiaris [3], the “Decrease in MAP” value is reported as 20.9%.
On the same counts, the results for `O=C1CCC(c2ccccc2)=NN1` are 6.33 mg/kg, 39.1% and 24.9%.
